In data set [1] the target is Collagenase 3 (Homo sapiens, UniProt P45452). Nature of the data set: Inhibition of human recombinant MMP13 using Cy3-PLGLK(Cy5Q)AR-NH2 as substrate after 40 mins by spectrofluorimetry.
In data set [2] the test system is Liver microsome. Nature of the data set: Metabolic stability in rat liver microsomes. Type of data set: ADME. A digest of the protocol:
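The free acid was incubated with hepatic microsomes of each species. Stability is reported as clearance in μL/min/mg microsomal protein.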
A general note: Liver microsomes are vesicles of endoplasmic reticulum, rich in cytochrome P450 enzymes.

Data set [3] deals with Rattus norvegicus. Nature of the data set: Intrinsic clearance in iv dosed rat. Type of data set: ADME, organism-based. Conditions: in vivo.

Turning to `COc1cccc(CNC(=O)c2nc3ccc(F)cc3c(=O)[nH]2)c1`, in data set [1], the IC50 is 11 nM. Take `COc1cccc(CNC(=O)c2nc3ccc(C(F)(F)F)cc3c(=O)[nH]2)c1`: the IC50 in data set [1] is 97 nM.

`COc1cccc(CNC(=O)c2nc3ccc(OC)cc3c(=O)[nH]2)c1`: the IC50 in data set [1] stood at 4 nM. For the compound `CCOc1ccc2nc(C(=O)NCc3cccc(OC)c3)[nH]c(=O)c2c1`, the 50% inhibitory concentration (IC50) in data set [1] was 2.4 nM. On the same count and under the same terms, the same measure for `COc1cccc(CNC(=O)c2nc3ccc(OC(F)(F)F)cc3c(=O)[nH]2)c1`: 27 nM. Regarding `COc1cccc(CNC(=O)c2nc3ccc(OCc4ccccc4)cc3c(=O)[nH]2)c1`, the 50% inhibitory concentration (IC50) in data set [1] stood at 110 nM.

Take `COc1cccc(CNC(=O)c2nc3ccc(SC)cc3c(=O)[nH]2)c1`: in data set [1], the 50% inhibitory concentration (IC50) was 1.8 nM. On the same count and under the same terms, then `COc1cccc(CNC(=O)c2nc3ccc(S(C)(=O)=O)cc3c(=O)[nH]2)c1`, with 23 nM; and `COc1cccc(CNC(=O)c2nc3ccc(-c4ccccc4)cc3c(=O)[nH]2)c1`, with 9.8 nM. Turning to `COc1cccc(CNC(=O)c2nc3ccc(C#N)cc3c(=O)[nH]2)c1`, the IC50 in data set [1] was found to be 6.3 nM. On the same count and under the same terms, the same measure for `COc1cccc(CNC(=O)c2nc3cc(OC)ccc3c(=O)[nH]2)c1`: 2200 nM. With `COc1cccc(CNC(=O)c2nc3c(OC)cccc3c(=O)[nH]2)c1`, the half-inhibitory concentration (IC50) in data set [1] is above 10000 nM.

For `COc1cccc(CNC(=O)c2nc3cccc(F)c3c(=O)[nH]2)c1`, the 50% inhibitory concentration (IC50) in data set [1] was 5 nM. The same measure, in the same setting: then `COc1cccc(CNC(=O)c2nc3cccc(OC)c3c(=O)[nH]2)c1`, with 25 nM; and `COc1cccc(CNC(=O)c2nc3cccc(C#N)c3c(=O)[nH]2)c1`, with 8.6 nM. For the compound `COc1cccc(CNC(=O)c2nc3cccc(-c4ccccc4)c3c(=O)[nH]2)c1`, the IC50 in data set [1] is 2.2 nM.

Turning to `COc1cccc(CNC(=O)c2nc3cccc(Oc4ccccc4)c3c(=O)[nH]2)c1`, in data set [1], the half-inhibitory concentration (IC50) worked out at 0.53 nM.

`COc1cccc(CNC(=O)c2nc3cccc(OCc4ccccc4)c3c(=O)[nH]2)c1`: the IC50 in data set [1] turned out to be 0.31 nM. In turn, `COc1cccc(CNC(=O)c2nc3cccc(OCCc4ccccc4)c3c(=O)[nH]2)c1` came in with a Microsomal clearance in data set [2] of 170 µL/min/mg. Moreover, the CL in data set [3] is 28.3 mL/min/kg. Moreover, the 50% inhibitory concentration (IC50) in data set [1] turned out to be 0.69 nM. With `COc1cccc(CNC(=O)c2nc3cccc(OCCCc4ccccc4)c3c(=O)[nH]2)c1`, the IC50 in data set [1] came out at 0.52 nM. Same read-out and setting: then `COc1cccc(CNC(=O)c2nc3cccc(OCCOCc4ccccc4)c3c(=O)[nH]2)c1`, with 1.6 nM. On to `COc1cccc(CNC(=O)c2nc3cccc(NCCc4ccccc4)c3c(=O)[nH]2)c1`, for which the half-inhibitory concentration (IC50) in data set [1] is 4.3 nM. The same measure, in the same setting: the same measure for `COc1cccc(CNC(=O)c2nc3cccc(SCCc4ccccc4)c3c(=O)[nH]2)c1`: 9.7 nM; for `COc1cccc(CNC(=O)c2nc3cccc(CCCc4ccccc4)c3c(=O)[nH]2)c1`: 2.9 nM; for `COc1cccc(CNC(=O)c2nc3cccc(COCc4ccccc4)c3c(=O)[nH]2)c1`: 1.7 nM.

Consider `COc1cccc(CNC(=O)c2nc3cccc(CN(C)Cc4ccccc4)c3c(=O)[nH]2)c1`, for which the IC50 in data set [1] is 16 nM.

As for `COc1cccc(CNC(=O)c2nc3cccc(CC(=O)Nc4ccccc4)c3c(=O)[nH]2)c1`, in data set [1], the half-maximal inhibitory concentration (IC50) worked out at 0.16 nM. Still for that read-out and setting: the same measure for `COc1cccc(CNC(=O)c2nc3cccc(OCCC4CCCCC4)c3c(=O)[nH]2)c1`: 0.99 nM.

As for `COc1cccc(CNC(=O)c2nc3cccc(OCCN4CCCCC4)c3c(=O)[nH]2)c1`, the IC50 in data set [1] was 34 nM. Take `COc1cccc(CNC(=O)c2nc3ccc(F)c(OCCc4ccccc4)c3c(=O)[nH]2)c1`: in data set [2], the Microsomal clearance came to 150 µL/min/mg. This compound displayed a CL in data set [3] of 17 mL/min/kg. Besides, the IC50 in data set [1] is 0.04 nM. On the same counts, the results for `COc1cccc(CNC(=O)c2nc3ccc(F)c(OCCc4ccc(F)cc4)c3c(=O)[nH]2)c1` are 180 µL/min/mg, 28.3 mL/min/kg and 0.15 nM. On the same counts, the results for `COc1cccc(CNC(=O)c2nc3ccc(F)c(OCCc4ccc(N)cc4)c3c(=O)[nH]2)c1` are 140 µL/min/mg, 233 mL/min/kg and 0.03 nM.

As usually defined, the IC50 is the concentration that gives 50% inhibition.

For the origin of these results see ChEMBL document CHEMBL3352689 (J Med Chem, 2014).
